A selection: hits, their analogues and other compounds. The true share with any hit is near 3%.
S1P1 ag-PAM: S1P1 (human) agonism or agonism potentiation; P21453; S1P1 CRE-bla cells, forskolin, beta-lactamase FRET, potentiator mode; S1P1 agonist co-added at EC20, 2 nM; 100% = saturating reference agonist, 0% = basal; activation, % at 9.5 µM; hit rate 0.57% among 56,000; AID 449;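 active means activation above a cutoff set at the mean activation of all tested compounds plus 3 SD, cut at about 54% in these data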;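 further: forskolin at 4 µM as EC80 and the EC20 agonist is SEW2871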
HTR1A agonist: agonists of human 5-HT1a serotonin receptor; activation, % at 10 µM; CHO 5-HT1a Ga15 NFAT-bla reporter, FRET ratio; 0% basal, 100% maximal reference agonist; P08908; hit rate 0.56% among 65,000;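 active means activation above the screen-wide mean activation plus 3 SD, cut at about 19% in these data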
5HT1E antag: 5-HT1E (human) receptor antagonism; CHO 5-HT1E Ga15 NFAT-bla reporter, FRET, antagonist; inhibition, % at 6 µM; hit rate 0.99% among 65,000; AID 571;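 active means inhibition above a set limit, the mean inhibition across every tested compound plus 3 SD, cut at about 29% in these data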;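 further: signal is the 460 over 535 nm emission ratio of beta-lactamase substrate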
S1P3 agonist: agonists of human S1P3 receptor; Q99500; S1P3 NFAT-BLA reporter cells, agonism, FRET ratio; relative to 1 µM S1P, basal subtracted; hit rate 0.1% among 60,000; activation, % at 4.5 µM;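 active means activation above the screen-wide mean plus 3 SD, cut at about 4.5% in these data, passing the limit was not always enough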
Target sequence (Q99500 whole entry, looked up): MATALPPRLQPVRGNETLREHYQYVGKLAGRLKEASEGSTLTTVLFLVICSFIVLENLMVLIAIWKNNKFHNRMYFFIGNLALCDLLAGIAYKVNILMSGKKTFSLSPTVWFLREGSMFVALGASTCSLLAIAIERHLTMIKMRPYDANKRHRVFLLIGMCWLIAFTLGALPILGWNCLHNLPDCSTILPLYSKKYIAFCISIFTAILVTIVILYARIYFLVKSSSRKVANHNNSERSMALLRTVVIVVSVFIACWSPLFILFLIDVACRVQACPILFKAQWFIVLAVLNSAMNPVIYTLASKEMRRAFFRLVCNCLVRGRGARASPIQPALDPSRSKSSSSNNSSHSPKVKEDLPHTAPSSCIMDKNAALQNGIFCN
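Measure – % activation relative to 1 µM S1P (100%), per plate · System – stable CHO line with human S1P3, Gα16, NFAT-BLA reporter · Timing – cells plated overnight, compound 4 h 37 °C, substrate 2 h RT · Technique – fluorescent BLA substrate, ex 405 nm, em 460/535 nm ratio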
5HT1a antag: antagonists of human 5-HT1a serotonin receptor; P08908; CHO 5-HT1a Ga15 NFAT-bla reporter, antagonist mode; inhibition, % at 10 µM; hit rate 0.68% among 62,000; AID 612;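 active means inhibition above the mean of all tested compounds plus 3 SD, cut at about 43% in these data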;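 further: receptor stimulated by 5-CT agonist at 100 nM near EC80; beta-lactamase reporter measured by ratiometric fluorescence of a cleavable substrate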
5HT1E ag: 5-HT1E (human) receptor agonism; CHO 5-HT1E Ga15 NFAT-bla reporter, FRET; 0% DMSO wells, 100% control agonist wells; activation, % at 6 µM; hit rate 0.69% among 65,000;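 active means activation above a set limit, the screen-wide mean activation plus 3 SD, cut at about 8.5% in these data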
A number is an active result.

`CCCSc1nnc(NC(=O)Nc2ccccc2)s1` gave S1P1 ag-PAM inactive, HTR1A agonist inactive, 5HT1E antag inactive, S1P3 agonist inactive and 5HT1E ag inactive.
O=C(Nc1ccc(OC(F)F)c(Cl)c1)Nc1ccc2c(c1)OCO2 was read as S1P1 ag-PAM 59, HTR1A agonist inactive, 5HT1E antag inactive, S1P3 agonist inactive, 5HT1a antag 61 and 5HT1E ag inactive.
`C=CCN1C(=O)C2(C(C#N)=C(N)Oc3n[nH]c(CCC)c32)c2ccccc21` (stereo not drawn) gave S1P1 ag-PAM inactive, HTR1A agonist inactive, 5HT1E antag inactive, S1P3 agonist inactive, 5HT1a antag inactive and 5HT1E ag inactive.
Screening COc1ccc2c(CC#N)c[nH]c2c1 returned S1P1 ag-PAM inactive, HTR1A agonist inactive, 5HT1E antag inactive, S1P3 agonist inactive, 5HT1a antag inactive and 5HT1E ag inactive.
COc1cc2c(cc1OC)CN(C(=O)COc1ccc(C#N)cc1)CC2 was read as S1P1 ag-PAM inactive, HTR1A agonist inactive, 5HT1E antag inactive, S1P3 agonist inactive, 5HT1a antag inactive and 5HT1E ag inactive.
COC(=O)Cc1c[nH]c2ccc(OCC(O)CNC(C)C)cc12 (stereo not drawn) was read as S1P1 ag-PAM inactive, HTR1A agonist inactive, 5HT1E antag inactive, S1P3 agonist inactive, 5HT1a antag inactive and 5HT1E ag inactive.
`CCOC(=O)c1c(C)[nH]c(C(=O)COC(=O)CSCC(=O)N(CC)CC)c1C` gave S1P1 ag-PAM inactive, HTR1A agonist inactive, 5HT1E antag inactive, S1P3 agonist inactive, 5HT1a antag inactive and 5HT1E ag inactive.
COC(=O)c1[nH]c2c(c1C)C(=O)CC(c1cccs1)C2 (stereo not drawn) was read as S1P1 ag-PAM inactive, HTR1A agonist inactive, 5HT1E antag 57, S1P3 agonist inactive, 5HT1a antag inactive and 5HT1E ag inactive.
Screening Cc1ccc(S(=O)(=O)NCCN=C(CN2CCCC2)NS(=O)(=O)c2ccc(C)cc2)cc1 returned S1P1 ag-PAM inactive, HTR1A agonist inactive, 5HT1E antag inactive, S1P3 agonist inactive, 5HT1a antag inactive and 5HT1E ag inactive.
Cc1noc(C)c1CSc1nc2ccccc2[nH]1 was read as S1P1 ag-PAM inactive, HTR1A agonist 67.0, 5HT1E antag inactive, S1P3 agonist inactive, 5HT1a antag inactive and 5HT1E ag inactive.
`O=c1oc(-c2cccs2)nc2c1cnn2-c1ccccc1` gave S1P1 ag-PAM inactive, HTR1A agonist inactive, 5HT1E antag inactive, S1P3 agonist inactive, 5HT1a antag inactive and 5HT1E ag inactive.
For Cc1c(C(=O)O)[nH]c2c1C(=O)CC(c1ccccc1)C2 (stereo not drawn) the results were HTR1A agonist inactive, 5HT1E antag inactive, 5HT1a antag inactive and 5HT1E ag inactive.
`Cc1ccccc1NC(=O)NCCN1C(=O)C2C3C=CC(C3)C2C1=O` (stereo not drawn) gave S1P1 ag-PAM inactive, HTR1A agonist inactive, 5HT1E antag inactive, S1P3 agonist inactive, 5HT1a antag inactive and 5HT1E ag inactive.
`COc1ccc(S(=O)(=O)N2CCN(CC(=O)Nc3cc(C(F)(F)F)ccc3Cl)CC2)cc1` gave S1P1 ag-PAM inactive, HTR1A agonist inactive, 5HT1E antag inactive, S1P3 agonist inactive, 5HT1a antag inactive and 5HT1E ag inactive.
For CC(C)OCCCn1c(=NC(=O)c2ccncc2)c(C#N)cc2c(=O)n3ccccc3nc21 the results were S1P1 ag-PAM inactive, HTR1A agonist 37, 5HT1E antag inactive, S1P3 agonist inactive, 5HT1a antag inactive and 5HT1E ag 9.1.
Screening CC(=O)Nc1ccc(S(=O)(=O)/N=C2\SCCN2S(=O)(=O)c2ccc(NC(C)=O)cc2)cc1 returned S1P1 ag-PAM inactive, HTR1A agonist 73.0, 5HT1E antag inactive, S1P3 agonist inactive, 5HT1a antag inactive and 5HT1E ag inactive.
For Cc1[nH]c2ccc(C(=O)OCCN(C)C)cc2c1C the results were S1P1 ag-PAM inactive, HTR1A agonist inactive, 5HT1E antag inactive, S1P3 agonist inactive, 5HT1a antag inactive and 5HT1E ag 31.
`Cc1ccc(Nc2cc(C)nn2-c2nc(C)cc(C)n2)cc1` gave S1P1 ag-PAM inactive, HTR1A agonist inactive, 5HT1E antag inactive, S1P3 agonist inactive, 5HT1a antag inactive and 5HT1E ag inactive.

High-throughput results deposited in PubChem BioAssay by The Scripps Research Institute Molecular Screening Center.
